{"data": "Results collected from several papers", "SPHK1": "Sphingosine kinase 1 (SPHK1, Homo sapiens, UniProt Q9NYA1)", "EDNRA": "Endothelin-1 receptor (EDNRA, Homo sapiens, UniProt P25101)", "EHMT1": "Histone-lysine N-methyltransferase EHMT1 (EHMT1, Homo sapiens, UniProt Q9H9B1)", "PARP1": "Poly [ADP-ribose] polymerase 1 (PARP1, Homo sapiens, UniProt P09874)", "ADORA2A": "Adenosine receptor A2a (ADORA2A, Homo sapiens, UniProt P29274)", "OPRK1": "Kappa-type opioid receptor (OPRK1, Homo sapiens, UniProt P41145)", "PIK3C2B": "Phosphatidylinositol 4-phosphate 3-kinase C2 domain-containing subunit beta (PIK3C2B, Homo sapiens, UniProt O00750)", "PDE5A": "cGMP-specific 3',5'-cyclic phosphodiesterase (PDE5A, Homo sapiens, UniProt O76074)", "CNR1": "Cannabinoid receptor 1 (CNR1, Homo sapiens, UniProt P21554)", "note": "Each line is one published result; the experiments were not run side by side."}
{"SMILES": "CN(C)C1CCN(CC#Cc2nn(C3CCCC3)c3nc(NCc4ccccc4)ncc23)C1 (centres unmarked)", "target": "Serine/threonine-protein kinase TBK1 (TBK1, Homo sapiens, UniProt Q9UHD2)", "test": "enzyme activity, inhibitor, FRET", "setting": "1 µM", "inhibition [%]": 3}
{"SMILES": "CC(C)(C)c1ccc(CCc2ccc(-c3noc([C@@H]4CCCN4C(=N)N)n3)cc2C(F)(F)F)cc1", "target": "SPHK1", "test": "enzyme activity, inhibitor, radiometric", "setting": "1 µM", "inhibition [%]": 17}
{"SMILES": "O=C(CSc1nc2nccnc2c(=O)n1CCc1ccccc1)Nc1nccs1", "target": "SPHK1", "test": "enzyme activity, inhibitor", "setting": "10 µM", "inhibition [%]": 8}
{"SMILES": "COc1cc(NC(C)=O)c(Cl)cc1C(=O)Nc1nccs1", "target": "EDNRA", "test": "cell-free assay", "setting": "10 µM", "inhibition [%]": -1.4}
{"SMILES": "O=C(Oc1cc(O)cc2c1C[C@@H](OC(=O)c1cc(O)c(O)c(O)c1)[C@@H](c1cc(O)c(O)c(O)c1)O2)c1cc(O)c(O)c(O)c1", "target": "EHMT1", "test": "cell-free assay", "setting": "10 µM", "inhibition [%]": -4}
{"SMILES": "CCN1CCN(Cc2ccc(NC(=O)c3ccc(C)c(/C=C/c4cnc5[nH]ccc5c4OC)c3)cc2C(F)(F)F)CC1", "target": "Serine/threonine-protein kinase A-Raf (ARAF, Homo sapiens, UniProt P10398)", "test": "target engagement in cells, inhibitor, chemoproteomics", "system": "A-375", "setting": "5 µM", "inhibition [%]": -23.9}
{"SMILES": "COc1cc2c(cc1OC)-c1nnnn1CCC2", "target": "PARP1", "test": "enzyme activity, inhibitor", "setting": "10 µM", "inhibition [%]": 60}
{"SMILES": "CCN(c1cc(C#CCN2CCOCC2)cc(C(=O)NCc2c(C)cc(C)[nH]c2=O)c1C)[C@H]1CC[C@H](N(C)CCOC)CC1", "target": "EHMT1", "test": "enzyme activity, inhibitor", "setting": "1 µM", "inhibition [%]": 9}
{"SMILES": "COCCOc1ccc(N2CCN(CCc3ccc4oc(-c5ccco5)nc4c3)CC2)cc1", "target": "ADORA2A", "test": "ligand displacement, radioligand", "setting": "10 µM, cell membranes", "inhibition [%]": 10}
{"SMILES": "O=C(O)c1cc(O)c2c(c1)[C@H]([C@H]1c3cc(C(=O)O)cc(O)c3C(=O)c3c(O[C@@H]4O[C@H](CO)[C@@H](O)[C@H](O)[C@H]4O)cccc31)c1cccc(O[C@@H]3O[C@H](CO)[C@@H](O)[C@H](O)[C@H]3O)c1C2=O", "target": "EHMT1", "test": "cell-free assay", "setting": "10 µM", "inhibition [%]": 16}
{"SMILES": "O=C(Nc1ccc(S(=O)(=O)N2CCC(Cl)CC2)cc1)c1ccc([N+](=O)[O-])o1", "target": "OPRK1", "test": "cell-free assay", "setting": "10 µM", "inhibition [%]": 7}
{"SMILES": "COc1ccc(CCc2ccc(-c3noc([C@@H]4CCCN4C(=N)N)n3)cc2C(F)(F)F)cc1", "target": "SPHK1", "test": "enzyme activity, inhibitor, radiometric", "setting": "1 µM", "inhibition [%]": 0}
{"SMILES": "Cc1cc(O)c(C=O)c2c1C(=O)Oc1c(C)c(O)c3c(c1O2)C(O)OC3=O (centres unmarked)", "target": "EHMT1", "test": "cell-free assay", "setting": "10 µM", "inhibition [%]": -4}
{"SMILES": "[H]/N=C(\\N)N1CCC[C@H]1c1nc(-c2ccc(OCC=Cc3cccc(C(F)(F)F)c3)c(C(F)(F)F)c2)no1", "target": "SPHK1", "test": "enzyme activity, inhibitor, radiometric", "setting": "1 µM", "inhibition [%]": 0}
{"SMILES": "CCN(Cc1ccccc1C(F)(F)F)C(=O)C1CCN(S(=O)(=O)c2ccc3[nH]ncc3c2)CC1", "target": "OPRK1", "test": "ligand displacement, radioligand", "setting": "10 µM", "inhibition [%]": 5}
{"SMILES": "CCCc1ccc(CCc2ccc(-c3noc([C@@H]4CCCN4C(=N)N)n3)cc2C(F)(F)F)cc1", "target": "SPHK1", "test": "enzyme activity, inhibitor, radiometric", "setting": "1 µM", "inhibition [%]": 6}
{"SMILES": "O=C(c1ccc(F)cc1)N(Cc1ccccc1)C1CCCCC1", "target": "OPRK1", "test": "ligand displacement", "setting": "10 µM", "inhibition [%]": 33}
{"SMILES": "CC(C)CCn1c(SCC(=O)Nc2ccccc2C(F)(F)F)nc2nccnc2c1=O", "target": "PIK3C2B", "test": "enzyme activity, inhibitor", "setting": "10 µM", "inhibition [%]": 23}
{"SMILES": "Cc1cc(-c2ccc(/N=N/c3ccc4c(S(=O)(=O)O)cc(S(=O)(=O)O)c(N)c4c3O)c(C)c2)ccc1/N=N/c1ccc2c(S(=O)(=O)O)cc(S(=O)(=O)O)c(N)c2c1O", "target": "EHMT1", "test": "cell-free assay", "setting": "10 µM", "inhibition [%]": 48}
{"SMILES": "Oc1cccc(Nc2nc(-c3ccc(F)cc3F)cs2)c1", "target": "EDNRA", "test": "cell-free assay", "setting": "10 µM", "inhibition [%]": -11.2}
{"SMILES": "N=C(N)N1CCC[C@H]1c1nc(-c2ccc(CCc3ccc(C(F)(F)F)cc3)c(C(F)(F)F)c2)no1", "target": "SPHK1", "test": "enzyme activity, inhibitor, radiometric", "setting": "1 µM", "inhibition [%]": 12}
{"SMILES": "CCN1C(=O)[C@H]2Cc3c([nH]c4ccccc34)[C@H](c3cccnc3)N2C1=O", "target": "PDE5A", "test": "enzyme activity, inhibitor, FP", "setting": "50 µM", "inhibition [%]": 58}
{"SMILES": "CCCC=CCOc1ccc(-c2noc([C@@H]3CCCN3C(=N)N)n2)cc1C(F)(F)F", "target": "SPHK1", "test": "enzyme activity, inhibitor, radiometric", "setting": "1 µM", "inhibition [%]": 12}
{"SMILES": "O=C(CN1CCNCC1)Nc1ccc2oc(-c3ccco3)nc2c1", "target": "ADORA2A", "test": "ligand displacement, radioligand", "setting": "10 µM, cell membranes", "inhibition [%]": 8}
{"SMILES": "CCCNc1nc2ccccc2n1Cc1ccc(Cl)cc1", "target": "OPRK1", "test": "ligand displacement", "setting": "10 µM", "inhibition [%]": 11.1}
{"SMILES": "COc1ccc(-c2nc3cc(CCCN4CCCCC4)ccc3o2)cc1OC", "target": "ADORA2A", "test": "ligand displacement, radioligand", "setting": "10 µM, cell membranes", "inhibition [%]": 10}
{"SMILES": "COc1ccc(-n2nc(OCCCN3CCCCC3)ccc2=O)cc1", "target": "CNR1", "test": "ligand displacement", "setting": "1 µM", "inhibition [%]": 43.8}
{"SMILES": "COC(=O)[C@@H]1Cc2c([nH]c3ccccc23)[C@H](c2ccc(OC)c(OC)c2)N1", "target": "PDE5A", "test": "enzyme activity, inhibitor, FP", "setting": "50 µM", "inhibition [%]": 8}
{"SMILES": "CCCCC=CCOc1ccc(-c2noc([C@@H]3CCCN3C(=N)N)n2)cc1C(F)(F)F", "target": "SPHK1", "test": "enzyme activity, inhibitor, radiometric", "setting": "1 µM", "inhibition [%]": 18}
{"SMILES": "O=c1c(-c2cc(O)c(O)c(O)c2)coc2cc(O)c(O)c(O)c12", "target": "EHMT1", "test": "cell-free assay", "setting": "10 µM", "inhibition [%]": 0}
{"SMILES": "O=c1[nH]c(-c2c[nH]c3ncccc23)nc2ccccc12", "target": "PARP1", "test": "enzyme activity, inhibitor, ELISA", "setting": "10 µM", "inhibition [%]": 28}
{"SMILES": "COc1ccc([C@@H]2c3[nH]c4ccccc4c3C[C@@H]3C(=O)N(C(C)(C)C)C(=O)N23)cc1OC", "target": "PDE5A", "test": "enzyme activity, inhibitor, FP", "setting": "50 µM", "inhibition [%]": 54}
{"SMILES": "N#Cc1cc(Cn2c(N3CCCC3)nc3ccccc32)ccc1F", "target": "OPRK1", "test": "ligand displacement", "setting": "10 µM", "inhibition [%]": -11.7}
{"SMILES": "O=C1NCCCc2ccc(F)cc21", "target": "PARP1", "test": "enzyme activity, inhibitor", "setting": "10 µM", "inhibition [%]": 15}
{"SMILES": "O=C(c1ccc(Cl)cc1)N(Cc1ccccc1)C1CCCCC1", "target": "CNR1", "test": "cell-free assay", "setting": "10 µM", "inhibition [%]": 11.1}
{"SMILES": "COc1ccc(-c2nc3cc(CCN4CCN(c5ccccc5)CC4)ccc3o2)cc1OC", "target": "ADORA2A", "test": "ligand displacement, radioligand", "setting": "10 µM, cell membranes", "inhibition [%]": 5}
{"SMILES": "C=CCN1C(=O)[C@H]2Cc3c([nH]c4ccccc34)[C@H](c3ccc(Br)s3)N2C1=O", "target": "PDE5A", "test": "enzyme activity, inhibitor, FP", "setting": "10 µM", "inhibition [%]": 67}
{"SMILES": "CN1CC(Oc2cnc(C#N)cc2-c2ccn3nc(NC(=O)C4CC4)cc3c2)C1", "target": "Testis-specific serine/threonine-protein kinase 4 (TSSK4, Homo sapiens, UniProt Q6SA08)", "test": "enzyme activity, inhibitor", "setting": "1 µM", "inhibition [%]": -7}
{"SMILES": "CS(=O)(=O)Nc1cccc(-c2csc(NC(=O)CSc3nc4nccnc4c(=O)n3CCc3ccccc3)n2)c1", "target": "PIK3C2B", "test": "enzyme activity, inhibitor", "setting": "10 µM", "inhibition [%]": 19}
{"SMILES": "COC(=O)[C@H]1Cc2c([nH]c3ccccc23)[C@H](c2ccc(OC)c(OC)c2)N1C(=O)CCl", "target": "PDE5A", "test": "enzyme activity, inhibitor, FP", "setting": "50 µM", "inhibition [%]": 75}
{"SMILES": "COc1cc(NC(C)CCCN)c2ncccc2c1 (centres unmarked)", "target": "EHMT1", "test": "cell-free assay", "setting": "10 µM", "inhibition [%]": 7}
{"SMILES": "CCN1C(=O)[C@@H]2Cc3c([nH]c4ccccc34)[C@H](c3ccc(OC)c(OC)c3)N2C1=O", "target": "PDE5A", "test": "enzyme activity, inhibitor, FP", "setting": "50 µM", "inhibition [%]": 52}
{"SMILES": "Ic1cccc2cnccc12", "target": "PARP1", "test": "enzyme activity, inhibitor", "setting": "10 µM", "inhibition [%]": 19.5}
{"SMILES": "COC(=O)[C@@H]1Cc2c([nH]c3ccccc23)[C@H](c2cccnc2)N1", "target": "PDE5A", "test": "enzyme activity, inhibitor, FP", "setting": "50 µM", "inhibition [%]": 72}
{"SMILES": "O=c1c(O)cccc2c([C@H]3Oc4cc(O)cc(O)c4C[C@H]3O)cc(O)c(O)c12", "target": "EHMT1", "test": "cell-free assay", "setting": "10 µM", "inhibition [%]": 5}
{"SMILES": "CC(C)(C)N1C(=O)[C@H]2Cc3c([nH]c4ccccc34)[C@@H](c3cccnc3)N2C1=O", "target": "PDE5A", "test": "enzyme activity, inhibitor, FP", "setting": "50 µM", "inhibition [%]": 90}
{"SMILES": "Cn1cncc1C1=CN(c2ncnc3[nH]cnc23)CCS1", "target": "Interleukin-1 receptor-associated kinase-like 2 (IRAK2, Homo sapiens, UniProt O43187)", "test": "enzyme activity, inhibitor, radiometric", "setting": "2 µM", "inhibition [%]": 85}
